Assay results: paper PMC6541390 (Biochemistry, 2010)
Several values for one entry are separate records, joined by “and”; a condition that tells them apart may be missing. Equal entries are not always repeated. Where two headings read alike, the source gives them in different places.

What was measured:
[1] = target: T1, Escherichia coli biotin synthase (BS) (Escherichia coli, UniProt P12996); experiment: BS activity at varying AdoMet concentration, commercial versus pure AdoMet; format: biochemical; conditions: enzymatically synthesized AdoMet, Michaelis-Menten fit; BS 25 μM
T1 sequence (P12996 whole entry): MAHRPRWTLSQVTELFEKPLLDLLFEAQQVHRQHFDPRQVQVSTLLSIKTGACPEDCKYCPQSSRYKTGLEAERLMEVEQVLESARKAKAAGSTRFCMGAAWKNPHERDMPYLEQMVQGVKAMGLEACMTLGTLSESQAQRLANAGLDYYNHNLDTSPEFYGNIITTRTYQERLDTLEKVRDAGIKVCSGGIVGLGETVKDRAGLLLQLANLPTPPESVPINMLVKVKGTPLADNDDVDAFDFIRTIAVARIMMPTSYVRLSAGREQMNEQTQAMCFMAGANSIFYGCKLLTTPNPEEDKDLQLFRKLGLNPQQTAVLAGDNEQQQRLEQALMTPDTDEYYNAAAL

[2] = target: T1, Escherichia coli biotin synthase (BS); conditions: read-out: Kd AdoMet; cited from earlier work
[3] = cited from earlier work
[4] = target: T1, Escherichia coli biotin synthase (BS); format: biochemical; conditions: for Ki: BS 25 μM, 30 min, 37 °C
[5] = target: T1, Escherichia coli biotin synthase (BS); experiment: Screen for BS inhibition by products and product-related compounds; format: biochemical; conditions: for inhibition of BS in the screen: inhibitor 500 μM alone, AdoMet 100 μM, BS 25 μM, 30 min, 37 °C
Method in brief: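 Anaerobic: BS (25 μM) in 50 mM Tris-HCl, 100 mM KCl, 5 mM DTT, pH 8.0, reconstituted 5 min with Na2S and FeCl3 (200 μM each). Flavodoxin 25 μM, its NADP+ reductase 4 μM, NADPH 1 mM and DTB 50 μM added for 5 min, then AdoMet 100 μM and candidate (500 μM). 30 min, 37 °C; biotin, dAH, MDTB by HPLC; duplicates averaged, normalised to no-inhibitor sample.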

[6] = target: T1, Escherichia coli biotin synthase (BS); experiment: Equilibrium UV/visible titration of AdoHcy binding to reconstituted BS
[7] = target: T1, Escherichia coli biotin synthase (BS); experiment: Titration of BS active sites with AdoHcy in the activity assay; format: biochemical; conditions: extrapolation of the initial linear part of the inhibition curve
[8] = target: T1, Escherichia coli biotin synthase (BS); experiment: Effect of MTA nucleosidase on BS activity in the presence of inhibitors; format: biochemical
[9] = target: T2, E. coli MTAN (5′-methylthioadenosine/S-adenosyl-L-homocysteine nucleosidase) (Escherichia coli, UniProt P0AF12); conditions: identical assay conditions; ref Lee et al. (32); cited from earlier work
T2 sequence (P0AF12 whole entry): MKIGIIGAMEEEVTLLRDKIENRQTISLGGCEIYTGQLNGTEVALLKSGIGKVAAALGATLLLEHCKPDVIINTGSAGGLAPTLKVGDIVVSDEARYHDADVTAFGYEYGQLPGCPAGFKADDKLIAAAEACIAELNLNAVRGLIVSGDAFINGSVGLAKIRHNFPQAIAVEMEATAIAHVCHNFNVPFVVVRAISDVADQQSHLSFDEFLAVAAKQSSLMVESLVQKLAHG

[10] = system: E. coli cytosine 5-methyltransferase; conditions: cited from earlier work
[11] = target: rat catechol O-methyltransferase; conditions: cited from earlier work
PFL activase = PFL activase (Escherichia coli, UniProt P0A9N4); conditions: at 100 μM AdoMet; cited from earlier work
Chain of PFL activase (P0A9N4 2-246): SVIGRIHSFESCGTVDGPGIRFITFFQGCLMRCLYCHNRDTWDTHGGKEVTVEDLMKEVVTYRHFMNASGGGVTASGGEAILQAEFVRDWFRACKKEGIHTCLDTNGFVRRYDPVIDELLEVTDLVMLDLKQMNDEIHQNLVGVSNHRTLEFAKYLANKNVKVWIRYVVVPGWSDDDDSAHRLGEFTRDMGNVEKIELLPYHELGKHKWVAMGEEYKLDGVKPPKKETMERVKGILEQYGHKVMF

[12] = target: T2, E. coli MTAN (5′-methylthioadenosine/S-adenosyl-L-homocysteine nucleosidase); experiment: MTA/AdoHcy nucleosidase activity assay; format: biochemical
BS = conditions: 30 μM dAH, 90 min assay; cited from earlier work
E. coli BS = E. coli BS (Escherichia coli, UniProt P12996); conditions: high AdoMet concentration, 3 h at 37 °C; cited from earlier work
Chain of E. coli BS (P12996 whole entry): as the sequence (P12996 whole entry) above

DNA methyltransferases = conditions: binding cooperatively with DNA; cited from earlier work
[13] = Ki, inhibitor alone, competitive with AdoMet

## C[S+](CC[C@H](N)C(=O)[O-])C[C@H]1O[C@@H](n2cnc3c(N)ncnc32)[C@H](O)[C@@H]1O (stereo partly drawn) [AdoMet, S-adenosyl-L-methionine]
[1]
  Vmax: 0.52 µM/min
[2]
  Kd: 2.3 µM
[3]; 37 °C
  t½ of spontaneous racemization at the sulfonium center: 107 h
[3]; physiological conditions
  t½ of spontaneous degradation to MTA: 42 h

## CSCC[C@H](N)C(=O)O [methionine]
[4]; [13]
  Ki: 100 µM
[5]
  inhibition of BS in the screen: inhibitors

## Nc1ncnc2c1ncn2[C@@H]1O[C@H](CSCC[C@H](N)C(=O)O)[C@@H](O)[C@H]1O [AdoHcy, S-adenosyl-L-homocysteine]
[4]; Ki AdoHcy, fit to eq 1 with a, b, c = 1 and d = 0, AdoMet 100-500 μM
  Ki: ≤ 0.65 µM and 0.4 to 1.2 µM and < 0.65 µM and 0.65 µM
[5]
  inhibition of BS in the screen: no detectable biotin produced
[5]; inhibitor 500 μM, 30 min assay
  level of MDTB intermediate relative to control: less MDTB than the control sample
[6]
  Kd: 0.54 ± 0.15 µM
[6]; equilibrium titration, BS 50 μM
  AdoHcy binding sites per BS dimer: 1.5 sites per dimer
[6]; read-out: koff, inhibitor dissociation
  koff: ≥ 10 s⁻¹
[7]
  AdoHcy equivalents (sites) per BS dimer for complete inhibition: 0.85 equiv per dimer
[8]; MTAN 200 nM
  BS activity on addition of MTAN: only partially restored
[8]; inhibitor 50 μM (each), without MTAN, BS 25 μM, 37 °C
  decrease of BS activity: ~ 95%
[9]
  kcat: 2.6 s⁻¹
[10]
  Ki: 14 µM
[11]
  Ki: 50 µM
PFL activase
  IC50: ~20 µM

## NC(CCS)C(=O)O (centres unmarked) [Homocysteine]
[5]
  inhibition of BS in the screen: not an inhibitor

## 5′-methylthioadenosine [MTA]
[5]
  inhibition of BS in the screen: not an inhibitor

## C[C@H]1O[C@@H](n2cnc3c(N)ncnc32)[C@H](O)[C@@H]1O [dAH, 5′-deoxyadenosine]
[4]; [13]
  Ki: 20 µM
[4]; excess methionine
  enhancement of dAH inhibition by cooperative binding with methionine: 3 fold
[5]
  inhibition of BS in the screen: inhibitors
[5]; inhibitor 500 μM, 30 min assay
  concentration of MDTB intermediate relative to the control sample: 3–4 times
[12]
  turnover rate (kcat) faster than with AdoHcy: 2 fold
  turnover rate (kcat) faster than with MTA: 1.7 fold
  weaker affinity (Km) for MTA nucleosidase as compared to MTA: 5.8 fold
[12]; MTAN 12 nM, 50 mM sodium phosphate pH 7.5
  kcat: 5.1 s⁻¹
BS
  inhibition of biotin production: ~ 90%
E. coli BS
  IC50: ~400 µM

## O=C(O)CCCC[C@@H]1SC[C@@H]2NC(=O)N[C@@H]21 [biotin]
[5]
  inhibition of BS in the screen: neither biotin nor iminobiotin, the guanido analogue of biotin, is a significant inhibitor

## C[S+](CC[C@H](N)C(=O)[O-])C[C@H]1O[C@@H](n2cnc3c(N)ncnc32)[C@H](O)[C@@H]1O (stereo partly drawn) [(R,S)-AdoMet]
[5]; heat-racemized AdoMet, 55 μM (R,S)-AdoMet and 100 μM (S,S)-AdoMet
  decrease of biotin production: ~15%

## N=C1N[C@H]2[C@H](CS[C@H]2CCCCC(=O)O)N1 [iminobiotin]
[5]
  inhibition of BS in the screen: neither biotin nor iminobiotin, the guanido analogue of biotin, is a significant inhibitor

## Nc1ncnc2c1ncn2[C@@H]1O[C@H](C[C@@H](N)CC[C@H](N)C(=O)O)[C@@H](O)[C@H]1O [sinefungin]
[4]; [13]
  Ki: 40 to 140 µM and 75 µM
[5]
  inhibition of BS in the screen: inhibitor with a decrease in activity comparable to that observed for dAH
[5]; inhibitor 500 μM, 30 min assay
  level of MDTB intermediate relative to control: less MDTB than the control sample
DNA methyltransferases
  Ki: ~0.01 µM
